The target of series [1] is T1, Neuronal acetylcholine receptors; alpha-3/beta-4, alpha-5, beta-2 (Homo sapiens) (UniProt P17787+P30926+P32297+P30532). Put plainly: Antagonist activity at alpha3beta4alpha5beta2 in human SH-SY5Y cells at 10 uM by 86Rb+ flux assay. It is filed as functional, cell-based. The essentials:
(§1)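 Human neuroblastoma SH-SY5Y cells endogenously express α3β4* nAChRs (α3, β4, probably α5, sometimes β2); their α7 receptors give no signal under these conditions. Cells were kept at low passage (1−26 from frozen stocks). Function was read as 86Rb+ efflux, with agonist and antagonist modes tested up to 10 μM.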

For series [2], the target named is D(1B) dopamine receptor (Homo sapiens) (UniProt P21918). Put plainly: Displacement of [3H][…] from D5 at 10 uM. In general terms: In a radioligand displacement assay an active substance lowers the binding of a labelled ligand.
A short description of series [3]: Displacement of [3H]Muscimol from GABA(A) at 10 uM.
In series [4] the target is 5-hydroxytryptamine receptor 7 (Homo sapiens) (UniProt P34969). Put plainly: Displacement of [3H]LSD from 5-HT7 at 10 uM.
Series [5] has as its target 5-hydroxytryptamine receptor 2B (Homo sapiens) (UniProt P41595). Kind of series: Displacement of [3H]LSD from 5-HT2B at 10 uM.
Series [6] deals with 5-hydroxytryptamine receptor 1E (Homo sapiens) (UniProt P28566). Kind of series: Displacement of [3H]5-HT from 5-HT1E at 10 uM.
Sequence of 5-hydroxytryptamine receptor 1E (Homo sapiens) (P28566 whole entry): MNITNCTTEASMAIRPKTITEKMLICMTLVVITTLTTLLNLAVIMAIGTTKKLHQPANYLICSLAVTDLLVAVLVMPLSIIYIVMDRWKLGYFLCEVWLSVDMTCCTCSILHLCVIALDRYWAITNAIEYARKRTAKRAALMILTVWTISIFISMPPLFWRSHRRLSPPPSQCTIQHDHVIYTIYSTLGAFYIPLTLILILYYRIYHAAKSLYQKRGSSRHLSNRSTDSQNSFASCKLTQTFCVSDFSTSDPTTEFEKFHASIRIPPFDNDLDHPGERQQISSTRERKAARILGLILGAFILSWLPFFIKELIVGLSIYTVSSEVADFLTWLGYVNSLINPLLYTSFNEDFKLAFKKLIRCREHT
Series [7] addresses Neuronal acetylcholine receptor; alpha3/beta4 (Rattus norvegicus, UniProt P04757+P12392). Put plainly: Displacement of [3H] epibatidine from rat alpha3beta4 nAChR by beta scintillation counting. It is filed as protein-complex assay.
Series [8] deals with Histamine H1 receptor (Homo sapiens) (UniProt P35367). Put plainly: Displacement of [3H]Pyrilamine from H1 histamine receptor at 10 uM.
Sequence of Histamine H1 receptor (Homo sapiens) (P35367 whole entry): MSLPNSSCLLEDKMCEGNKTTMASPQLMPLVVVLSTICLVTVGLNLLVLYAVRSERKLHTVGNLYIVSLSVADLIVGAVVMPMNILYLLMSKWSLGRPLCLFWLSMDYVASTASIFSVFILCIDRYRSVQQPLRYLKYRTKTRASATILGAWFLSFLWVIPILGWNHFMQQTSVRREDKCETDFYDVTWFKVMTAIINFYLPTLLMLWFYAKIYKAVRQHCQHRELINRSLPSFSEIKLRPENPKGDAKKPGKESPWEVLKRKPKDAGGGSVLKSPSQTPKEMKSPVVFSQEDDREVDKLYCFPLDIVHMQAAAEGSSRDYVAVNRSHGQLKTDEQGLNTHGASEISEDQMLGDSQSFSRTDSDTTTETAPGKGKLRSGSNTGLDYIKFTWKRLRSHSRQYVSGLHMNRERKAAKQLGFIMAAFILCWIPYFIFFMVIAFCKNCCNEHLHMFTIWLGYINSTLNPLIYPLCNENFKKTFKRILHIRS
The target in series [9] is Sodium-dependent dopamine transporter (Homo sapiens) (UniProt Q01959). Kind of series: Displacement of [3H]WIN35428 from DAT at 10 uM.
Sequence of Sodium-dependent dopamine transporter (Homo sapiens) (Q01959 whole entry): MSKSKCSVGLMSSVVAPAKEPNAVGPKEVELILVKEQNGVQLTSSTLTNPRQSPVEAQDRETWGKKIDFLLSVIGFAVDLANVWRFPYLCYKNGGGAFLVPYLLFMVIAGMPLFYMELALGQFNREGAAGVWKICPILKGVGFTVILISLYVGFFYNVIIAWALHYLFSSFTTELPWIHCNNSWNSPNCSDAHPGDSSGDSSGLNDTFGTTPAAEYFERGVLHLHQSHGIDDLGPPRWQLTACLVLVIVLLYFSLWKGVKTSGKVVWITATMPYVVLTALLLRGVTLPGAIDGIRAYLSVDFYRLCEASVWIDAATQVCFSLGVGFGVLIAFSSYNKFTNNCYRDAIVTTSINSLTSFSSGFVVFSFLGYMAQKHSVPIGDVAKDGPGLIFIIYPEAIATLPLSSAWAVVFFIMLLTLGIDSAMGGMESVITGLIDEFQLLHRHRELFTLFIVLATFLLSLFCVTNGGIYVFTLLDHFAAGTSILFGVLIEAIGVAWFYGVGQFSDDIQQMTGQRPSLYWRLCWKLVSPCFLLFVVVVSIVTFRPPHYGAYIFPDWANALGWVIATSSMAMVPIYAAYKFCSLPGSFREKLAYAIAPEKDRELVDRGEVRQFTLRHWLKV
Series [10] deals with Mu-type opioid receptor (Homo sapiens) (UniProt P35372). Kind of series: Displacement of [3H]DAMGO from mu opioid receptor at 10 uM.
The target in series [11] is 5-hydroxytryptamine receptor 1B (Homo sapiens) (UniProt P28222). Put plainly: Displacement of [3H][…] from 5-HT1B at 10 uM.
Sequence of 5-hydroxytryptamine receptor 1B (Homo sapiens) (P28222 whole entry, canonical isoform): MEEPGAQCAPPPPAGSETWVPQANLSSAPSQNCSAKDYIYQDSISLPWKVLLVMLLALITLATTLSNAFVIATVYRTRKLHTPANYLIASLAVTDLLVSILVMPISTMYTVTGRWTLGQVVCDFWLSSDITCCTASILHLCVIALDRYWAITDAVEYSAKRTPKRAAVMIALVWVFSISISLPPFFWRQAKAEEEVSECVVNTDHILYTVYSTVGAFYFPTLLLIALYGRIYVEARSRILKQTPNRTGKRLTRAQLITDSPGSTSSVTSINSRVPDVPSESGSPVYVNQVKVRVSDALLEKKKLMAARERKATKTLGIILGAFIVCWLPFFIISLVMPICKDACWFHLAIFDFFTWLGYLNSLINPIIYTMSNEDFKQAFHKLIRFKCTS
The target in series [12] is Cytochrome P450 2D6 (Homo sapiens, UniProt P10635). Put plainly: Inhibition of CYP2D6 up to 10 uM. In kind it is ADME. The essentials: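 Percent inhibition of CYP isoforms (CYP1A, CYP2C9, CYP2C19, CYP2D6, CYP3A; CYP1A2 reported) with test compound at concentrations up to 10 μM.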
The target in series [13] is T1, Neuronal acetylcholine receptors; alpha-3/beta-4, alpha-5, beta-2 (Homo sapiens). Put plainly: Agonist activity at alpha3beta4alpha5beta2 in human SH-SY5Y cells at 10 uM by 86Rb+ flux assay. It is filed as functional, cell-based. The essentials: as §1
Series [14] concerns the target T2, Neuronal acetylcholine receptor; alpha4/beta2 (Homo sapiens, UniProt P17787+P43681). Put plainly: Antagonist activity at human alpha4beta2 nAChR expressed in SH-EP1 cells assessed as inhibition of carbamylcholine induced 86Rb+ ion efflux preincubated for 10 mins prior to carbamylcholine-induction measured after 5 mins by flip-plate technique. It is filed as functional, cell-based. An outline of the steps: (§2)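 SH-EP1 human epithelial cells stably transfected with separate human α4 and β2 subunit cDNAs express a mixed population of high-sensitivity (2:3 α4:β2) and low-sensitivity (3:2) α4β2-nAChRs. Cells were kept at low passage (1−26 from frozen stocks). Function was read as 86Rb+ ion flux.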

Series [15] concerns the target T3, Alpha-2A adrenergic receptor (Homo sapiens) (UniProt P08913).
T3 sequence (whole entry): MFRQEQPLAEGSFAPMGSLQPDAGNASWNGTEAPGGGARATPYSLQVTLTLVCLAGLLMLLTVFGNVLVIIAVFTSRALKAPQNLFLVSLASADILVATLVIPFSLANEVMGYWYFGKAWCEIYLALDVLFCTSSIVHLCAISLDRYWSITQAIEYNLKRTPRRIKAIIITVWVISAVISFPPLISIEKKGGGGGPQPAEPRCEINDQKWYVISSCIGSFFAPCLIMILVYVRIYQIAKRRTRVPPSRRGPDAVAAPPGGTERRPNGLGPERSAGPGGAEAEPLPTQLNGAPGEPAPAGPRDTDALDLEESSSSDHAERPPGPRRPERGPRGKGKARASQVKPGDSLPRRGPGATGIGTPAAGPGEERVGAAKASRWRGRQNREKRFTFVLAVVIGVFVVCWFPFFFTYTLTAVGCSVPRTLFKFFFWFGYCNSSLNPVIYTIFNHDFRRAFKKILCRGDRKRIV
Put plainly: Displacement of [3H]Clonidine from alpha2A adrenergic receptor at 10 uM.

Series [16] concerns the target T2, Neuronal acetylcholine receptor; alpha4/beta2. Kind of series: Antagonist activity at human high sensitive and low sensitive alpha4beta2 nAChR expressed in SH-EP1 cells assessed as inhibition of carbamylcholine induced 86Rb+ ion efflux preincubated for 10 mins prior to carbamylcholine-induction measured after 5 mins by flip-plate technique relative to control. It is filed as functional, cell-based. The essentials: as §2

Series [17] addresses T4, Alpha-2B adrenergic receptor (Homo sapiens) (UniProt P18089).
T4 sequence (whole entry): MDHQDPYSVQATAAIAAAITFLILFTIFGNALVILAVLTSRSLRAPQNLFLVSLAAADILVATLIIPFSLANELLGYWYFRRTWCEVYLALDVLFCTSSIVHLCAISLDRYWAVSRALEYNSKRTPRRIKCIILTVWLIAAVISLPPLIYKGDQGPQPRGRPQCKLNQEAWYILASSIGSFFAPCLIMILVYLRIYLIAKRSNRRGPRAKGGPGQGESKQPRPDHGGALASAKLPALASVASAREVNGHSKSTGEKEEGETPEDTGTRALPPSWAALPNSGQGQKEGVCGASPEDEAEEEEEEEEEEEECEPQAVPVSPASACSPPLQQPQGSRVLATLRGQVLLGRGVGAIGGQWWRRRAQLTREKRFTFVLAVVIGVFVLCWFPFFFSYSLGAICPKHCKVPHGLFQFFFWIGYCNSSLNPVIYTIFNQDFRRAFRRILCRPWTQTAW
Kind of series: Displacement of [3H]Clonidine from alpha2B adrenergic receptor at 10 uM.

Series [18] concerns the target T5, Muscarinic acetylcholine receptor M4 (Homo sapiens) (UniProt P08173).
T5 sequence (whole entry): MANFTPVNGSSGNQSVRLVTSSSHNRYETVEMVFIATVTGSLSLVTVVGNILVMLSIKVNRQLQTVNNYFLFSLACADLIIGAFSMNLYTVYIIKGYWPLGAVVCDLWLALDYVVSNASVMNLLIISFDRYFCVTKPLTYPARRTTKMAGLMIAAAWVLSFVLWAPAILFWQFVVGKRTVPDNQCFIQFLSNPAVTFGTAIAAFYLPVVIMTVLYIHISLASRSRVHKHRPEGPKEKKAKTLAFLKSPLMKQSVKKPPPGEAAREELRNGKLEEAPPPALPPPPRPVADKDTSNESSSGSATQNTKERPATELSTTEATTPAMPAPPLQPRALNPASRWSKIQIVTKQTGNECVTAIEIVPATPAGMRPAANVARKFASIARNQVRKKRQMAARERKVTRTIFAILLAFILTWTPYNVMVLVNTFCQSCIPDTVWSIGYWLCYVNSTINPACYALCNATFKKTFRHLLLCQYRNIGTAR
Kind of series: Displacement of [3H]QNB from M4 receptor at 10 uM.

Series [19] in a line: Displacement of [3H]DTG from sigma2 receptor at 10 uM.

The text below walks through data of ChEMBL document CHEMBL2021777 (J Med Chem, 2012).

Calls of active or inactive are those of the source. No cut-off for these calls is given here.

Sequence of 5-hydroxytryptamine receptor 2B (Homo sapiens) (P41595 whole entry): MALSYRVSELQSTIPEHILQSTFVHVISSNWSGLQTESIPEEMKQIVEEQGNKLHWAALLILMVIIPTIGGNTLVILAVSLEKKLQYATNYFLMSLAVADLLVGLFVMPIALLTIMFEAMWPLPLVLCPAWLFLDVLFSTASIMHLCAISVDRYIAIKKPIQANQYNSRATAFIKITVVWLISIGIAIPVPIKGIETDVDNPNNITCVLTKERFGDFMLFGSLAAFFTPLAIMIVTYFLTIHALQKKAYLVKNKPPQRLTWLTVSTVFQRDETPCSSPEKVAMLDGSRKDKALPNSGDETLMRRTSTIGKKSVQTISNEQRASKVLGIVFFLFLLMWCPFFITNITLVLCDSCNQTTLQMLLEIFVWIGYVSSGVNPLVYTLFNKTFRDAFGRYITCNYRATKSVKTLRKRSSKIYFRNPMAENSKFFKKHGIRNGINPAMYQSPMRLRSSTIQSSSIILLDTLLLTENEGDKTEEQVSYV
T1 sequence (P17787 whole entry, looked up): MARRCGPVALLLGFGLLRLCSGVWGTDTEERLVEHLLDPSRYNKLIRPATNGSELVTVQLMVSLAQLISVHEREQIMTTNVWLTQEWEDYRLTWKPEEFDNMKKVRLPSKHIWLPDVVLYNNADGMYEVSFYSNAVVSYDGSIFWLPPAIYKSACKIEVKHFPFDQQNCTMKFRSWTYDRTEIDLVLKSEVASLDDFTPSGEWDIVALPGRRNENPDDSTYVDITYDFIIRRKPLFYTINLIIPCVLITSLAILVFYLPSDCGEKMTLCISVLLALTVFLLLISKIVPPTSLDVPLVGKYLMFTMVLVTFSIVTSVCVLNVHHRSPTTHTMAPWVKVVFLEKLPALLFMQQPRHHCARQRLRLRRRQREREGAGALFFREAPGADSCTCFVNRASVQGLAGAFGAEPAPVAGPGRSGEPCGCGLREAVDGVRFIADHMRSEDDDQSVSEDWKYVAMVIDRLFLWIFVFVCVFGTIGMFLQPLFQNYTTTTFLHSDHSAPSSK
T1 sequence (P30532 whole entry, looked up): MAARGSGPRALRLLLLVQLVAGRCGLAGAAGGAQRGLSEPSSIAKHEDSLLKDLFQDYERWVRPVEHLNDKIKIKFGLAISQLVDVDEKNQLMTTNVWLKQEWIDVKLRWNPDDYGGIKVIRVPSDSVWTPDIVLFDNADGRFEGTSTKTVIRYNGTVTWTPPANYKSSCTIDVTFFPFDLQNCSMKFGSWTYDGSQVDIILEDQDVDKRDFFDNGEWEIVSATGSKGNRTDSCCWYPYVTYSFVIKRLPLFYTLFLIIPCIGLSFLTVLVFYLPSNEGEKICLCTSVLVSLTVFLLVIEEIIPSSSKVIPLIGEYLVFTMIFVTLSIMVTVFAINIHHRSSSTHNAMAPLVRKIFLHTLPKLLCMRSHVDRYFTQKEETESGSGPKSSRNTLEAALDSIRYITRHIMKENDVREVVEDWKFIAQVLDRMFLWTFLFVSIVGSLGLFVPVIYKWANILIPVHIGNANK
T1 sequence (P30926 whole entry, looked up): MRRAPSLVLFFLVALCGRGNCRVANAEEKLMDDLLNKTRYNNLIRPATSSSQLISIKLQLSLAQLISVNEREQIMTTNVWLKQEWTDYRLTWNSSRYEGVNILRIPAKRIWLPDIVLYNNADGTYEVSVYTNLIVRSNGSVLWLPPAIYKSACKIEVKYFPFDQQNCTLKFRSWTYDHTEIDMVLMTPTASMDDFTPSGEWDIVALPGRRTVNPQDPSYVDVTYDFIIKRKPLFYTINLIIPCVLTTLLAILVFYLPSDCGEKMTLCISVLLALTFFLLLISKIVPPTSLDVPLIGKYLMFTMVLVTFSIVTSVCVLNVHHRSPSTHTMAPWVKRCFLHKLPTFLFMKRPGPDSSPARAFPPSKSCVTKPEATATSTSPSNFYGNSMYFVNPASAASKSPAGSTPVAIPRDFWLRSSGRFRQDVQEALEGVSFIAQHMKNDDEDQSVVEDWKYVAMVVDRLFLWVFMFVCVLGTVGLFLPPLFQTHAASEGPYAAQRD
T1 sequence (P32297 whole entry, looked up): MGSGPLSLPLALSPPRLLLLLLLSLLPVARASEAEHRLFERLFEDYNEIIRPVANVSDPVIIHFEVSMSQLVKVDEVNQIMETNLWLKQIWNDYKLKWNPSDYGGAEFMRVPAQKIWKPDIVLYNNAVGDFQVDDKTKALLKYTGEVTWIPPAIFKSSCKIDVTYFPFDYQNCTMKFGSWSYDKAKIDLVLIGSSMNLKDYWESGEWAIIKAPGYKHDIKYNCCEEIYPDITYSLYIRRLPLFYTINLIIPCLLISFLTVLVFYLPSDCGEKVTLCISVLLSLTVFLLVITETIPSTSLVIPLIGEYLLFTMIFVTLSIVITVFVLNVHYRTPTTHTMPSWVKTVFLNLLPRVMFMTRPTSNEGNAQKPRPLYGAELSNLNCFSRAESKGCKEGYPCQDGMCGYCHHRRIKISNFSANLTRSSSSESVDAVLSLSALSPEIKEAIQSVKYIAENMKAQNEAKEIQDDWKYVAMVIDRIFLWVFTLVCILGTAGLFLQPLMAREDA
T2 sequence (P17787 whole entry): as the sequence (P17787 whole entry, looked up) above
T2 sequence (P43681 whole entry): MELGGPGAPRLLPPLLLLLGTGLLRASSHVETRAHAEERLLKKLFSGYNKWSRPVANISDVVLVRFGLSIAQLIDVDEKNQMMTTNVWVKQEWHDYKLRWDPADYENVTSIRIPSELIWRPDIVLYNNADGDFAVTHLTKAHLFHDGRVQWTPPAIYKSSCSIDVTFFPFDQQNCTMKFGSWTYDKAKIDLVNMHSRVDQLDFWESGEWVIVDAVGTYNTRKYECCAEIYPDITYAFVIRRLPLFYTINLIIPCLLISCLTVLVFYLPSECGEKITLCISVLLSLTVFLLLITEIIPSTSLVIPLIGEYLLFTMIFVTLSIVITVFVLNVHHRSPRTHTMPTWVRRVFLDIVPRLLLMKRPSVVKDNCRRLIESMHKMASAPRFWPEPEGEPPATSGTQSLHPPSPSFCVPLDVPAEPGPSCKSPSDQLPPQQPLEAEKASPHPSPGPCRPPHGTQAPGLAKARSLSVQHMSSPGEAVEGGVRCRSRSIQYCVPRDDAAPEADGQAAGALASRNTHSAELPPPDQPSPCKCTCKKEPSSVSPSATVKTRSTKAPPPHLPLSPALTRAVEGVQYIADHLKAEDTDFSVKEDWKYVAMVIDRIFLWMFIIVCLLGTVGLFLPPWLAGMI

One may read the inhibition as the relative decrease from the control value, in per cent. The Ki is a dissociation constant, usually derived from enzyme kinetics or from competition with a known ligand. The low end stands for higher affinity, the high end for lower affinity. As a reminder, the IC50 is the concentration needed to halve the response being measured. For `OCC[C@H]1C[C@@H]1c1cncc(OC[C@@H]2CCN2)c1`, the result in [1] and in series [13] was inactive. The inhibition in series [2] was 25.6%; in series [3], -2.5%; in series [4], 24.9%; in series [5] it was 18.2%; in series [6], 6.7%; in series [8], 41.4%. In addition, the inhibition in [9] is 43.7%; in series [10], 0.4%; in series [11] it was 9.3%; in [15], -5.3%; in [17], 9.9%; in series [18] it was -3.7%. Besides, the inhibition in series [19] was found to be 10%. Moreover, the Ki in series [7] was found to be 6520 nM. For the same compound, in series [12], the “inhibition (INH)” value is “<= 25%”. The IC50 in [14] stood at 9.4 nM. In series [16], the Efficacy amounted to 63%.

`COCC[C@H]1C[C@@H]1c1cncc(OC[C@@H]2CCN2)c1`: the result in series [1] and in [13] was inactive. Besides, the inhibition in [2] is 19.1%; in series [3], 2%; in series [4] it was 22.7%; in series [5] it was 24.7%; in series [6], 13.4%; in [8], -4.8%. For the same compound, the inhibition is 21.7% in series [9]; -5.6% in [10]; -1.8% in [11]; 9.7% in [15]; 16.4% in series [17]; 0.7% in series [18]. In addition, in series [19], the inhibition was found to be 15%. The same compound gave an inhibition constant Ki in series [7] greater than 10000 nM. In [12], the “inhibition (INH)” value is listed as “<= 25%”. In addition, the IC50 in [14] amounted to 5.6 nM. In addition, the Efficacy in series [16] worked out at 71%.

For the compound `CNC(=O)OCC[C@H]1C[C@@H]1c1cncc(OC[C@@H]2CCN2)c1`, the outcome in series [1] and in [13] was inactive. Moreover, the inhibition in series [2] was -1.5%; in series [3], -1.1%; in series [4], 32.1%; in series [5], 48.7%; in series [6], -8.2%; in series [8], 30.5%. Besides, the inhibition was 63% in series [9]; 37.3% in series [10]; -2.6% in series [11]; 15.5% in series [15]; 12.4% in series [17]; 29.2% in series [18]. In [19], the inhibition was -4.2%. This compound came in with a Ki in [7] greater than 10000 nM. For the same compound, in series [12], the “inhibition (INH)” value was “<= 25%”. The IC50 in [14] was found to be 18.2 nM. Also, the Efficacy in series [16] came to 85%.
